# Rows were chosen to be rich in hits. Some 2.2% of all compounds tested hit in one or more screens of this group.
# SF-1 act: SF-1 (human) activation | Q13285 | CHO-K1 Gal4-SF-1 LBD luciferase reporter; % increase over DMSO SF-1-specific signal | activation, % at 10 µM | 65,000 compounds, 1.9% hits | AID 522;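 active = activation above the mean activation of all tested compounds plus 3 SD, cut at about 50% in these data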
# Target sequence (Q13285 whole entry, looked up, the tested form may be a part): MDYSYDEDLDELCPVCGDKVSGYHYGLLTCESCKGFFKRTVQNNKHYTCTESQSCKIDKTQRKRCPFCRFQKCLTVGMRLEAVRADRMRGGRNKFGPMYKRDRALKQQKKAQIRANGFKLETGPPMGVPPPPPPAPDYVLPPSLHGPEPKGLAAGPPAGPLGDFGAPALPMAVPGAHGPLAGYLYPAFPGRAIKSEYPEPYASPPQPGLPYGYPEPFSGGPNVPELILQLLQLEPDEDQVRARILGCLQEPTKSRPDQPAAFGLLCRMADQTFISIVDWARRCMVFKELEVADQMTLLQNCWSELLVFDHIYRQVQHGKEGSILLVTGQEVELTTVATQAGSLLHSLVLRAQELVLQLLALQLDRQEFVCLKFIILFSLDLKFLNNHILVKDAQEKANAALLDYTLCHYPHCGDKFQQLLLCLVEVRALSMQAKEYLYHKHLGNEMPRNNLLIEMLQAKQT
#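 Test system: transient Gal4-SF-1 LBD reporter, CHO-K1; Amount: 4,000 CHO-K1 cells per well; Doses: 10 µM only; Timing: compound exposure 20 h at 37 °C; Signal: luciferase light emission; Read-out basis: percent activation relative to DMSO median and mock-transfected background; Control set: DMSO negative control and −SF1 background wells; Replicates: one test per compound.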
# Mac1 fbg enh: increases human CD11b/CD18 adhesion to fibrinogen. P05107+P11215. K562 CD11b/CD18 adhesion to fibrinogen, ATPlite luminescence. AID 1499. 93,000 compounds, 0.07% hits. activation, % at 10 µM;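 active = 10 µM primary screen giving 50% or more activity, confirmed by 40% or more on retest at that dose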
# Calb biofilm kill: kills Candida albicans biofilms; C. albicans biofilm + clotrimazole, Alamar Blue; inhibition, % at 6 µM; 85,000 compounds, 0.14% hits; AID 834;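 active = inhibition above 20%; inactive = inhibition below 20%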;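 also: preformed 24 hr biofilms exposed to compound for 48 hr; 0% = biofilm without compound and 100% = blank killed by clotrimazole plus chlorhexidine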
# MT1-MMP txn act: MT1-MMP promoter transcription activation; 86,000 compounds, 0.16% hits; activation factor at 10 µM; HT1080 MT1-MMP promoter luciferase reporter, luminescence, overnight; stronger effect = higher value;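 active = activation factor of at least 2 for MT1-MMP transcription at 10 µM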
# CD11b adhes inh: CD11b/CD18-fibrinogen binding inhibition. inhibition, % at 10 µM. 93,000 compounds, 0.54% hits. K562 CD11b/CD18 adhesion to fibrinogen, ATPlite luminescence; Mn2+ added to activate the integrin. AID 1497;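 active = primary inhibition of 50% or more at 10 µM, then 40% or more on retest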
# RORA act: activates the human nuclear receptor RORA. CHO-K1 Gal4-RORA LBD luciferase reporter, luminescence; percent increase over mock-subtracted basal signal. activation, % at 10 µM. 65,000 compounds, 1.5% hits;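 active = activation above the mean of all tested compounds plus 3 SD, cut at about 49% in these data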;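 also: 0% = DMSO-treated RORA cells and 100% = added signal equal to DMSO minus mock-transfected cells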
# * = called active by the depositor; . = no result given.
SMILES,SF-1 act,Mac1 fbg enh,Calb biofilm kill,MT1-MMP txn act,CD11b adhes inh,RORA act
CC(C)c1cc(C(=O)NC2CCCCC2)no1,54.0*,.,-2.0,1.8,.,11.3
O=C(NCc1ccc(F)cc1)c1cnc2sccn2c1=O,1.4,-1.5,12.2,1.1,-2.1,-10.3
CCCCCCCCCCCCCCCC[n+]1cccc2ccccc21,.,-6.6,.,.,106.0*,.
CCCc1nc(SCC(=O)N2CCC(Cc3ccccc3)CC2)c2c(=O)n(C)c(=O)n(C)c2n1,23.2,12.7,3.9,1.1,7.5,4.5
O=C(c1cc2c(s1)-c1ccccc1OC2)N1CCCC1,47.6,0.3,6.7,1.6,4.3,83.8*
c1ccc(-c2onc3cc4c(cc23)OCCO4)cc1,28.4,-4.4,3.7,1.6,13.1,74.3*
Clc1ccc(-c2nn3c(Cn4cnc5ccccc54)nnc3s2)c(Cl)c1,-2.2,.,.,.,.,-1.4
CC1CCN(C(=O)c2cc(-c3ccccc3O)on2)CC1,99.1*,0.6,-1.0,1.2,-0.2,63.8*
COC(=O)c1c(-c2ccc(C)cc2)csc1NC(=O)c1c(-c2ccccc2)noc1C,.,4.5,.,.,-9.1,.
Cc1ccc2oc(-c3cccc(NC(=O)C4CCCO4)c3)nc2c1 (stereo not given),45.9,4.1,-2.3,1.4,-28.2,30.9
Cc1ccc2cccc(Oc3ncnc4scc(-c5ccc(Cl)cc5)c34)c2n1,.,2.7,.,.,7.4,.
O=C(c1cc(-c2ccccc2O)on1)N1CCc2ccccc2C1,23.1,-0.8,0.0,1.1,-5.5,-13.7
COC(=O)/C(=C(/F)Sc1cc(C)c(O)c(C)c1)C(F)(F)F,.,-7.4,1.9,1.1,54.8*,.
CCC(=C(c1ccc(OC)cc1)c1ccc(OC)cc1)c1cn(CC(O)CN2CCN(C)CC2)c2ccccc12 (stereo not given),.,8.5,-2.0,1,18.9,.
CCCCn1cnc2c(cnn2-c2ccc(Cl)cc2)c1=O,64.8*,.,6.1,1.4,.,27.7
Cc1nn(-c2nc3ccccc3s2)c(N)c1-c1ccc(Cl)cc1,19.5,.,.,1.6,.,25.6
CCOc1ccc(N2C(=O)c3ccccc3C2=O)cc1,.,9.0,2.7,1.3,-3.9,.
O=C(/C=C/c1ccccc1)c1ccccc1,3.8,.,10.9,1.3,.,-14.8
COC(=O)[C@@H]1C[C@H]2CC[C@H](O)C[C@H]2N1Cc1ccc(N2CCOCC2)cc1,.,.,.,1,.,.
CCCn1c(C)cc(C(=O)COc2ncnc3sccc23)c1C,52.6*,9.1,.,1,5.4,6.9
Cc1ccc(NC(=O)Nc2ncccc2C)cc1,.,.,5.8,1.8,.,.
O=C1C(=O)c2c(C(=O)c3ccccc3)coc2-c2ccccc21,.,-0.2,-1.2,.,59.0*,.
Cc1ccc(NC(=O)c2cc(N(C)C)ccc2[P+](=O)O)cc1,14.2,-1.6,6.1,1.4,-11.0,69.2*
O=C(c1cc(-c2ccc(Cl)c(Cl)c2)on1)N1CCN(c2ccccc2)CC1,10.9,3.7,.,1.1,-8.1,-16.0
CC(C)(C)c1ccc(OCC(=O)NNC(=S)NC(=O)c2ccccc2[N+](=O)[O-])c(Br)c1,.,-6.0,.,.,-20.5,.
SMILES,SF-1 act,Mac1 fbg enh,Calb biofilm kill,MT1-MMP txn act,CD11b adhes inh,RORA act
Cc1ccc(-c2nc(-c3cccnc3)no2)cc1,55.5*,-2.4,-2.9,0.5,19.9,11.2
N#CC1=C(N)NC(SCC(=O)c2ccc(Cl)cc2)=C(C#N)C12CCCC2,.,-8.0,9.6,1.1,64.0*,.
COc1cccc(-c2nc(-c3ccccc3)no2)c1,-9.3,-0.5,0.0,0.8,30.7,13.9
O=C(OCc1csc(-c2ccccc2)n1)c1cccs1,43.0,-1.8,8.6,1.5,27.1,30.6
CCOC(=O)C(C)n1cnc2c(cnn2-c2ccc(Cl)cc2)c1=O (stereo not given),70.0*,5.4,4.9,1.1,-11.5,40.4
CCCCc1c(C)c2ccc(OCC(C)=O)cc2oc1=O,74.5*,1.2,7.0,1.3,6.2,20.4
N#CCSc1n[nH]c2nc3c(c(=O)n12)C1(CCCC1)Cc1ccccc1-3,-8.7,-7.3,-2.6,1.1,78.3*,7.5
Cc1csc2nc(CSc3ccc(Cl)cc3)cn12,31.6,-1.8,6.1,0.9,-2.5,-6.5
O=c1c2ccccc2nc2sc3ccccc3n12,56.8*,.,.,1.8,.,60.4*
CCCC(=O)Nc1ccc(NC(=O)c2cccc(OC)c2)nc1,60.4*,4.3,5.5,1.5,-4.2,44.5
COc1ccccc1NC(=O)CN1C(=O)NC(CC(C)C)C1=O (stereo not given),-0.2,-0.4,4.4,1.2,-11.7,1.1
Cn1cc(S(=O)(=O)CC(=O)Nc2ccc3c(c2)OCCO3)c2ccccc21,16.5,.,22.5*,1.3,.,-3.2
CCCOC(=O)c1sc2nc3c(cc2c1N)C(=O)CCC3,60.5*,8.2,5.2,1.3,-29.9,35.1
O=C(NCCn1ccc2ccccc21)c1ccc(S(=O)(=O)N2CCCCC2)cc1,2.9,-2.0,-0.4,1.1,-35.6,-1.8
O=C(COC(=O)CNC(=O)c1ccccc1)Nc1cccc(Br)c1,.,-3.6,.,.,-19.2,.
COc1cccc(-c2nnc3sc(-c4ccco4)nn23)c1,49.6*,-1.9,4.7,1.4,22.9,33.7
COC(=O)N1CC=CC1(C)C(=O)O (stereo not given),.,.,.,1,.,.
CCc1cc(/C(Cc2csc(C)n2)=N/O)c(O)cc1O,.,-9.1,-5.6,0.8,79.5*,.
Cc1nn2c(c1-c1ccccc1)NC1=C(C(=O)CCC1)C2c1cccnc1 (stereo not given),-4.6,.,7.1,1.1,.,-6.5
CC1=CC(C)(C)N(S(=O)(=O)c2ccc(C)cc2)c2cc(C)ccc21,.,-4.8,-1.4,0.4,79.0*,.
Cc1ccc(-c2nc(CSCC(=O)N3CCN(c4ccccn4)CC3)c(C)o2)cc1,-29.3,-13.5,11.2,1,87.7*,-16.6
Cc1c(Cl)cccc1NC(=O)c1ccc(OCC(=O)NCc2ccccc2)cc1,.,3.4,.,.,-3.1,.
COc1ccc2nc(NC(=O)c3ccc4ncsc4c3)sc2c1,61.0*,28.8,12.5,1.6,33.1,54.1*
O=C(NCc1ccc(F)cc1)c1cc2n(n1)C(C(F)(F)F)CC(C1CC1)N2 (stereo not given),47.8,3.9,10.3,1,-7.2,63.9*
Cn1cccc1C(=O)OCc1csc(-c2ccccc2)n1,6.4,-0.7,6.8,0.6,35.0,59.1*
Cn1c(SCc2ccccc2Cl)nnc1-c1cnccn1,56.1*,-3.7,-3.0,1.6,5.6,51.5*
CCCn1cnc2c(cnn2-c2ccc(F)cc2)c1=O,52.4*,.,5.1,1.5,.,34.2
Cc1cccn2cc(-c3ccc(F)cc3)nc12,30.4,1.4,6.0,0.6,10.3,30.1

# Assay outcomes as filed in PubChem BioAssay.
